pKi: −log10 of the molar value.
Columns and labels:
[1] = target: 5-hydroxytryptamine receptor 6 (Rattus norvegicus, UniProt P31388); assay: The compound was tested for binding affinity against 5-hydroxytryptamine 6 receptor
D(1B) dopamine receptor = D(1B) dopamine receptor (Homo sapiens, UniProt P21918); assay: The compound was tested for binding affinity against human Dopamine receptor D5
[2] = target: T1, Adrenergic receptor alpha-1 (Homo sapiens, UniProt P35348+P25100+P35368); assay: The compound was tested for binding affinity against human Alpha-1 adrenergic receptor; type: protein assay
T1 sequence (P35348 whole entry): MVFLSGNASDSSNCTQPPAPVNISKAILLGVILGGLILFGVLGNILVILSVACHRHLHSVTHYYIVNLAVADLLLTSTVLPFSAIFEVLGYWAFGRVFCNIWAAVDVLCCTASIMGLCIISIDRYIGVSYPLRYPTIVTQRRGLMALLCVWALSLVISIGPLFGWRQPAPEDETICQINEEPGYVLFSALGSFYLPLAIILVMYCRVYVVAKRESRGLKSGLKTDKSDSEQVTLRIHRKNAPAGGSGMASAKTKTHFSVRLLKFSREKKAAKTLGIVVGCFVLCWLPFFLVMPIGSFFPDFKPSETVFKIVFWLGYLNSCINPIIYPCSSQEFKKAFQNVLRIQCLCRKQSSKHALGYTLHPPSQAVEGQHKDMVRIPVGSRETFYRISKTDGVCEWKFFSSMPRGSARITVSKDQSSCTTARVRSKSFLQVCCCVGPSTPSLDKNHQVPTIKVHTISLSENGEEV
T1 sequence (P25100 whole entry): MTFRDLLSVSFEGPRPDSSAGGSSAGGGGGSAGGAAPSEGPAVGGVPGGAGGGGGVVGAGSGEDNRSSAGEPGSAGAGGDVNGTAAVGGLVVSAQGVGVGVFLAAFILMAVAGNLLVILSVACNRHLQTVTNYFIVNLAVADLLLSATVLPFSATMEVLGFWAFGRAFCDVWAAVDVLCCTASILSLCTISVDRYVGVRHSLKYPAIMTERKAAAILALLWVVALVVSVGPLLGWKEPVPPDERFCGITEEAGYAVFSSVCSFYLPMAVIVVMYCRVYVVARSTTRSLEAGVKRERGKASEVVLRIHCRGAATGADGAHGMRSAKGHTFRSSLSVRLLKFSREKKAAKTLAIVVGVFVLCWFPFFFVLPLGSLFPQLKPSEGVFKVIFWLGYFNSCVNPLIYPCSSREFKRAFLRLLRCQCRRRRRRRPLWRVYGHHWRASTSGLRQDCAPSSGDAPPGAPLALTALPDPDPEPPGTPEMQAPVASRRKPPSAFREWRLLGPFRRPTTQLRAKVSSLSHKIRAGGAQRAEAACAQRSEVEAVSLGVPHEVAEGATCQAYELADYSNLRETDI
T1 sequence (P35368 whole entry): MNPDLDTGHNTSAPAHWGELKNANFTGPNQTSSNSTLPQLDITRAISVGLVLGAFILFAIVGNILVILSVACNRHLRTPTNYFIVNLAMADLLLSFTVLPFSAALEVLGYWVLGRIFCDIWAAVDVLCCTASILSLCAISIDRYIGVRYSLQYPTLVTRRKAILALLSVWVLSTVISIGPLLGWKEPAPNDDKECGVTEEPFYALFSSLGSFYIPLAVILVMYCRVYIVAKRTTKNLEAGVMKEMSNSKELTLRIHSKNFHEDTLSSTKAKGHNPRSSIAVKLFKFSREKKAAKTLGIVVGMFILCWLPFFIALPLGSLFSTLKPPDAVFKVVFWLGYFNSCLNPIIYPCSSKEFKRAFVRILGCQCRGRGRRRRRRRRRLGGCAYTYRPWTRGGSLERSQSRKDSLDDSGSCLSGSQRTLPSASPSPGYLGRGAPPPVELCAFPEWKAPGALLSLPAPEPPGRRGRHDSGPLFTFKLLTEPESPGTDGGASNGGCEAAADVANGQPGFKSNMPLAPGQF
How it was run: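 Postmortem human cortex membranes, stored at −80 °C, assayed in 50 mM Tris-HCl pH 7.6. Incubated with 0.1 nM [3H]prazosin for 30 min at 30 °C, test agent at 10^-6 M or 10 concentrations; 5 μM phentolamine for nonspecific binding. IC50 by curve fitting, converted to Ki (Cheng–Prusoff).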

Mus musculus = assay: Antagonistic activity against apomorphine induced climbing in the mouse after po administration; type: functional
How it was run: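 Male CD1 mice (20–25 g), groups of 10, dosed po with compound or vehicle ([…]) at set times before apomorphine 0.88 mg/kg sc. Each mouse placed in an inverted open-ended wire cage; climbing scored 0–2 at 10 and 20 min after apomorphine.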

[3] = target: T2, Alpha-2A adrenergic receptor (Rattus norvegicus, UniProt P22909); assay: The compound was tested for binding affinity against alpha-2D adrenergic receptor
T2 sequence (P22909 whole entry): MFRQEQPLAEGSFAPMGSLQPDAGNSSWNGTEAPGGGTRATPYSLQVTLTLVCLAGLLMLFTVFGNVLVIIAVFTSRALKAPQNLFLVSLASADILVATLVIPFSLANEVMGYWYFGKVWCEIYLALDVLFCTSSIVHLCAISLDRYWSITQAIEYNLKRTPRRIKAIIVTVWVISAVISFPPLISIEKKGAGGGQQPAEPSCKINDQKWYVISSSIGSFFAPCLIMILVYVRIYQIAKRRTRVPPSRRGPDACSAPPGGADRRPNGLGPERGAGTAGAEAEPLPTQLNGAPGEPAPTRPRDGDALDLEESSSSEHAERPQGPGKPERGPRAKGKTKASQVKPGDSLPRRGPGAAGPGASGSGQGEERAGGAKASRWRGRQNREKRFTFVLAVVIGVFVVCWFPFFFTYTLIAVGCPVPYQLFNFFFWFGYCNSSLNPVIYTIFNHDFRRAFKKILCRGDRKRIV

Histamine H1 receptor = Histamine H1 receptor (Rattus norvegicus, UniProt P31390); assay: The compound was tested for binding affinity against H1 receptor
[4] = target: T3, 5-hydroxytryptamine receptor 1A (Rattus norvegicus, UniProt P19327); assay: Binding affinity towards 5-hydroxytryptamine 1A receptor from rat brain using [3H]-8-OH-DPAT as radioligand
T3 sequence (P19327 whole entry): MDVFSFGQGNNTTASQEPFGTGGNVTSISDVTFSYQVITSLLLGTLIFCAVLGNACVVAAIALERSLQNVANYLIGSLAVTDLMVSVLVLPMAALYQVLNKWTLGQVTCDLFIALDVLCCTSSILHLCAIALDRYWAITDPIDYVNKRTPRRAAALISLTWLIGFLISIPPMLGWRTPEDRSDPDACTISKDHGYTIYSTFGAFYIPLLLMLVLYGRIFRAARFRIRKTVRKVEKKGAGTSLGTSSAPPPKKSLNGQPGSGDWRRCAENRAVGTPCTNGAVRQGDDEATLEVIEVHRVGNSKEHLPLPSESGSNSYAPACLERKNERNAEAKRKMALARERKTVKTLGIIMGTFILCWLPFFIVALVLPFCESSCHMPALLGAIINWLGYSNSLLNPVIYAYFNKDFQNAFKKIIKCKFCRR

Chain of Histamine H1 receptor (P31390 whole entry): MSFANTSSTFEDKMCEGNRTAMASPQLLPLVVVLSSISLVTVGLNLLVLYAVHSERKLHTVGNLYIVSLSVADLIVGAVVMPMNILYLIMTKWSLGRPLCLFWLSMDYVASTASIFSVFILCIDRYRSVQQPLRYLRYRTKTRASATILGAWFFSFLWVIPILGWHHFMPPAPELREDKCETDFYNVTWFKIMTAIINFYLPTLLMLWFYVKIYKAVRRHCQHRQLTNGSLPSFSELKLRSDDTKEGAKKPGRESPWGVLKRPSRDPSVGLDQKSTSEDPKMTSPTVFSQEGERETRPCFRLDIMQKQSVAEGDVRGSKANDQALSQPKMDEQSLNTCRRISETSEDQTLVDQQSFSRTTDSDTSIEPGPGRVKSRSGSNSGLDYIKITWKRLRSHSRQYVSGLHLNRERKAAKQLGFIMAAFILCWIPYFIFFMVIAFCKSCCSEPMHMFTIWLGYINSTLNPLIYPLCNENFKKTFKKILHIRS
Chain of D(1B) dopamine receptor (P21918 whole entry): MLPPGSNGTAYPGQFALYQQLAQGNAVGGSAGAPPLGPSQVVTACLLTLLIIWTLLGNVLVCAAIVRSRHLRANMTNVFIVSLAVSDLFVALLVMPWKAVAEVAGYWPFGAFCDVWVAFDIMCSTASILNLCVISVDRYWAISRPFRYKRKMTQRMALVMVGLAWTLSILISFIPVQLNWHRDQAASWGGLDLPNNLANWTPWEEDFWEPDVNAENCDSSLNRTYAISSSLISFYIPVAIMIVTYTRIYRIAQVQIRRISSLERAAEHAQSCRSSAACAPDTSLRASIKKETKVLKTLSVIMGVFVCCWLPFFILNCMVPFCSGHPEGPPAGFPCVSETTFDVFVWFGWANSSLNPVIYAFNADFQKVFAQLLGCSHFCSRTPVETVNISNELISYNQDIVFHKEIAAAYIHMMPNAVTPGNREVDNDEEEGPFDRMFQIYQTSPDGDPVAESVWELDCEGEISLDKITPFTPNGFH
Chain of 5-hydroxytryptamine receptor 6 (P31388 whole entry): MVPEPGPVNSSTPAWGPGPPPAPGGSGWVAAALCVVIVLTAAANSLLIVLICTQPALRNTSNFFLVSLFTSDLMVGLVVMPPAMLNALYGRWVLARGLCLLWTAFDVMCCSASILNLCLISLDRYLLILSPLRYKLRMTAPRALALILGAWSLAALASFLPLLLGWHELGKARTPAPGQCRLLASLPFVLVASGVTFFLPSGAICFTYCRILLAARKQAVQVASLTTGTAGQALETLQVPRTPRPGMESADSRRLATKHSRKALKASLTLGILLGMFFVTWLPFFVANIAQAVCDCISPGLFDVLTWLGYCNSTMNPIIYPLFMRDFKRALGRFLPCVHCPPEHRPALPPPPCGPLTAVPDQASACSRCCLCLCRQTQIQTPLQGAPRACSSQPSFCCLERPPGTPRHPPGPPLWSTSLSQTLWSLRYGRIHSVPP

**Q.** How did the pKi [1] turn out when `COc1ccccc1N1CCC(CNCC2COc3ccc(Cl)cc3O2)CC1` (configuration not stated) was run?
**A.** The pKi was under 6.30.

**Q.** What about the pKi (D(1B) dopamine receptor) of the same compound?
**A.** Its pKi is under 6.00.

**Q.** What about the Ki [2] of the same compound?
**A.** Its Ki is 181 nM.

**Q.** And the ED50 (Mus musculus)?
**A.** The ED50 was 5 mg/kg.

**Q.** What about the pKi [3] of the same compound?
**A.** Its pKi is under 6.30.

**Q.** And the pKi (Histamine H1 receptor)?
**A.** Its pKi is under 6.00.

**Q.** And the pKi [4]?
**A.** Its pKi is 7.66.

Reference: ChEMBL document CHEMBL1132360, “N-Substituted (2,3-dihydro-1,4-benzodioxin-2-yl)methylamine derivatives as D(2) antagonists/5-HT(1A) partial agonists with potential as atypical antipsychotic agents” (J Med Chem, 1999)
